From ChEMBL document CHEMBL1136139, “The design, synthesis and evaluation of novel HIV-1 protease inhibitors with high potency against PI-resistant viral strains” (Bioorg Med Chem Lett, 2003)

Columns and labels:
Cytochrome P450 2C9 = Cytochrome P450 2C9 (Homo sapiens, UniProt P11712); test: Inhibition of human liver microsome Cytochrome P450 2C9; assay type: ADME, microsomes
MT4 [1] = test: Ability to inhibit spread of viral infection in MT-4 human T-lymphoidcell infected by PI-resistant HIV-1 (strain V-18C); assay type: functional; details: read-out: CIC95
Procedure, shortened: (§1)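 MT4 human T-lymphoid cells infected with HIV-1, either wild-type NL4-3 or engineered PI-resistant constructs (4X, K-60C, V-18C, Q-60C) carrying varied patterns of multiple PI resistance mutations; spread of infection in culture followed. Value is CIC95, the compound concentration inhibiting at least 95% of infectious viral spread relative to untreated virus control culture.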

[2] = Plasma clearance after peroral administration at 10 mpk in dog; assay type: ADME, organism-based, Canis lupus familiaris; details: po, 10 mg/kg, read-out: Clp
Procedure, shortened: (§2)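 Dogs dosed both intravenously (2 mg/kg) and orally (10 mg/kg). Cmax, half-life, plasma clearance (mL/min/kg) and oral bioavailability (%) were derived from plasma drug levels. The study was IACUC-approved.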

[3] = Half life period was determine after peroral administration at 10 mpk in dog; assay type: ADME, organism-based, Canis lupus familiaris; details: in vivo, po, 10 mg/kg; procedure, shortened: as §2
[4] = Oral bioavailability in dog (dose 10 mg/kg); assay type: ADME, organism-based, Canis lupus familiaris; details: in vivo; procedure, shortened: as §2
MT4 [5] = test: Ability to inhibit spread of viral infection in MT-4 human T-lymphoidcell infected by wild-type HIV-1(strain NL4-3); assay type: functional; details: read-out: CIC95; procedure, shortened: as §1
[6] = Cmax was determine after peroral administration at 10 mpk in dog; assay type: ADME, organism-based, Canis lupus familiaris; design: dose 10 mpk, route oral; details: in vivo, po, 10 mg/kg; procedure, shortened: as §2
Cytochrome P450 2D6 = Cytochrome P450 2D6 (Homo sapiens, UniProt P10635); test: Inhibition of human liver microsome Cytochrome P450 2D6; assay type: ADME, microsomes
[7] = In vitro intrinsic clearance in human liver microsome; assay type: ADME; details: liver microsomes
Procedure, shortened: (§3)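 The compound was incubated with liver microsomes from rat, dog, rhesus and human. Metabolic stability was expressed as intrinsic clearance scaled to mL/min/kg.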

MT4 [8] = test: Ability to inhibit spread of viral infection in MT-4 human T-lymphoidcell infected by PI-resistant HIV-1 (strain K-60C); assay type: functional; details: read-out: CIC95; procedure, shortened: as §1
MT4 [9] = test: Ability to inhibit spread of viral infection in MT-4 human T-lymphoidcell infected by PI-resistant HIV-1 (strain Q-60C); assay type: functional; details: read-out: CIC95; procedure, shortened: as §1
Cytochrome P450 3A4 = Cytochrome P450 3A4 (Homo sapiens, UniProt P08684); test: Inhibition of human liver microsome Cytochrome P450 3A4
[10] = molecular target: Human immunodeficiency virus type 1 protease (Human immunodeficiency virus 1, UniProt Q72874); test: Inhibitory activity against HIV-1 Protease
MT4 [11] = test: Ability to inhibit spread of viral infection in MT-4 human T-lymphoidcell infected by PI-resistant HIV-1 (strain 4X Virus); assay type: functional; details: read-out: CIC95; procedure, shortened: as §1
[12] = Intrinsic clearance in dog liver microsome; assay type: ADME, Canis lupus familiaris; details: liver microsomes; procedure, shortened: as §3
[13] = Half life period was determine after peroral administration at 10 mpk in Rhesus; assay type: ADME, organism-based, Macaca mulatta; details: rhesus monkey, in vivo, po, 10 mg/kg
Procedure, shortened: (§4)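 Rhesus monkeys were given 10 mg/kg orally and 2 mg/kg intravenously. Cmax, half-life, AUC, plasma clearance (mL/min/kg) and bioavailability (%) were taken from plasma concentration profiles.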

[14] = Cmax was determine after peroral administration at 50 mpk in Rat; assay type: ADME, organism-based; design: dose 50 mpk, route oral; details: in vivo, po, 50 mg/kg
Procedure, shortened: (§5)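 Rats were dosed orally across 10–160 mg/kg (10, 20, 50, 160). The 10 mg/kg oral arm was paired with 5 mg/kg intravenous dosing. Cmax, AUC, half-life, plasma clearance (mL/min/kg) and bioavailability (%) were determined at each oral dose.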

[15] = Cmax was determine after peroral administration at 10 mpk in Rhesus; assay type: ADME, organism-based, Macaca mulatta; design: dose 10 mpk, route oral; details: rhesus monkey, in vivo, po, 10 mg/kg; procedure, shortened: as §4
Rattus norvegicus [16] = test: Plasma clearance after peroral administration at 10 mpk in Rat; assay type: ADME, organism-based; details: in vivo, po, 10 mg/kg; procedure, shortened: as §5
[17] = Oral bioavailability after peroral administration at 50 mpk in Rat; assay type: ADME, organism-based; details: in vivo, 50 mg/kg; procedure, shortened: as §5
Rattus norvegicus [18] = test: Area under curve was determine after peroral administration at 10 mpk in Rat; assay type: ADME, organism-based; details: in vivo, po, 10 mg/kg; procedure, shortened: as §5
[19] = Intrinsic clearance in rat liver microsome; assay type: ADME; details: liver microsomes; procedure, shortened: as §3
[20] = Cmax was determine after peroral administration at 160 mpk in Rat; assay type: ADME, organism-based; design: dose 160 mpk, route oral; details: in vivo, po, 160 mg/kg; procedure, shortened: as §5
[21] = Half life period was determine after peroral administration at 10 mpk in Rat; assay type: ADME, organism-based; details: in vivo, po, 10 mg/kg; procedure, shortened: as §5
[22] = Oral bioavailability in Rhesus monkey (dose 10 mg/kg p.o.); assay type: ADME, organism-based, Macaca mulatta; details: in vivo; procedure, shortened: as §4
Rhesus monkey [23] = test: Area under curve was determine after peroral administration at 10 mpk in Rhesus; assay type: ADME, organism-based, Macaca mulatta; details: in vivo, po, 10 mg/kg; procedure, shortened: as §4
[24] = Area under curve was determine after peroral administration at 20 mpk in Rat; assay type: ADME, organism-based; details: in vivo, po, 20 mg/kg; procedure, shortened: as §5
[25] = Area under curve was determine after peroral administration at 160 mpk in Rat; assay type: ADME, organism-based; details: in vivo, po, 160 mg/kg; procedure, shortened: as §5
[26] = Oral bioavailability after peroral administration at 10 mpk in Rat; assay type: ADME, organism-based; details: in vivo, 10 mg/kg; procedure, shortened: as §5
Rhesus monkey [27] = test: Plasma clearance after peroral administration at 10 mpk in Rhesus; assay type: ADME, organism-based, Macaca mulatta; details: in vivo, po, 10 mg/kg; procedure, shortened: as §4
[28] = Oral bioavailability after peroral administration at 20 mpk in Rat; assay type: ADME, organism-based; details: in vivo, 20 mg/kg; procedure, shortened: as §5
[29] = Oral bioavailability after peroral administration at 160 mpk in Rat; assay type: ADME, organism-based; details: in vivo, 160 mg/kg; procedure, shortened: as §5
[30] = Area under curve was determine after peroral administration at 50 mpk in Rat; assay type: ADME, organism-based; details: in vivo, po, 50 mg/kg; procedure, shortened: as §5
[31] = Intrinsic clearance in Rhesus liver microsome; assay type: ADME, Macaca mulatta; details: rhesus monkey, liver microsomes; procedure, shortened: as §3
[32] = Cmax was determine after peroral administration at 20 mpk in Rat; assay type: ADME, organism-based; design: dose 20 mpk, route oral; details: in vivo, po, 20 mg/kg; procedure, shortened: as §5
[33] = Cmax was determine after peroral administration at 10 mpk in Rat; assay type: ADME, organism-based; design: dose 10 mpk, route oral; details: in vivo, po, 10 mg/kg; procedure, shortened: as §5

Sequence of Cytochrome P450 3A4 (P08684 whole entry): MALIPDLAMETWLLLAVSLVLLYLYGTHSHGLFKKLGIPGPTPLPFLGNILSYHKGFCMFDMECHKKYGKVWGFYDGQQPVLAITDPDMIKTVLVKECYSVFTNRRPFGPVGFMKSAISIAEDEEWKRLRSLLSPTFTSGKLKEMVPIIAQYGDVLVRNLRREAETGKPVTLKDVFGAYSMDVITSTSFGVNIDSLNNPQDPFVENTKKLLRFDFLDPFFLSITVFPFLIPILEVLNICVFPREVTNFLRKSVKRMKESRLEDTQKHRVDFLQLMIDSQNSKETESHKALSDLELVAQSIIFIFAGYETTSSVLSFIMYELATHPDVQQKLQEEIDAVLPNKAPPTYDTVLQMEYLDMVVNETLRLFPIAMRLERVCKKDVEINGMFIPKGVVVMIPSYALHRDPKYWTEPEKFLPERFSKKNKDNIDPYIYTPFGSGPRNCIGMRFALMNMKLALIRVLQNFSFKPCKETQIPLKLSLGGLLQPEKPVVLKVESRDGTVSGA
Sequence of Cytochrome P450 2D6 (P10635 whole entry): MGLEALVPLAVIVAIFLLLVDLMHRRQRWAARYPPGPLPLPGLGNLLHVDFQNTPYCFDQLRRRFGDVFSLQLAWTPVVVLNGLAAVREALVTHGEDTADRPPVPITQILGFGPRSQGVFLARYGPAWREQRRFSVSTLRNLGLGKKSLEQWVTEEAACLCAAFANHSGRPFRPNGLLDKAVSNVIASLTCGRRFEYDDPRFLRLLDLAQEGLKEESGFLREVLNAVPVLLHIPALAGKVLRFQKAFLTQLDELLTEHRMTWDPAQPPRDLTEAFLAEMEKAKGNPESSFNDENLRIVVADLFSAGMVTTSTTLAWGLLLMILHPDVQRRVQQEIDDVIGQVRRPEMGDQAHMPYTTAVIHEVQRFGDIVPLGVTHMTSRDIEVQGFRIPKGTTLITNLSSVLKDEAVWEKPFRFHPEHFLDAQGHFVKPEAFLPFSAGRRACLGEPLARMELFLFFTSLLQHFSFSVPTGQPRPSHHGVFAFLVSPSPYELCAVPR
Sequence of Cytochrome P450 2C9 (P11712 whole entry): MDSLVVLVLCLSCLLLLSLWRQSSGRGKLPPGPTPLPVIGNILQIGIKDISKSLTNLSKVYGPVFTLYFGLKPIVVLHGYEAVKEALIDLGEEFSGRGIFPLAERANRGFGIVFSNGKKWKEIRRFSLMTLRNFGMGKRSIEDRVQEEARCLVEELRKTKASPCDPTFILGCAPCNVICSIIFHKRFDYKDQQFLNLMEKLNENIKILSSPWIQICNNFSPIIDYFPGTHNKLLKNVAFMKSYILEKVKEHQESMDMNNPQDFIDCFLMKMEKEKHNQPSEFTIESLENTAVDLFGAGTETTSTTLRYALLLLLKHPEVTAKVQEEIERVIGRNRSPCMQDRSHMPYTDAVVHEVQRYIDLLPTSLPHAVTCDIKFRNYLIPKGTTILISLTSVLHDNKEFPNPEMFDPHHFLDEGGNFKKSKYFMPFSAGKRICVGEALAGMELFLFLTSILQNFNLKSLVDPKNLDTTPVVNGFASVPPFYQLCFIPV

## CC(C)(c1ncc(-c2cccnc2)o1)N1CCN(C[C@@H](O)C[C@@H](Cc2ccccc2)C(=O)N[C@H]2c3ccccc3OC[C@H]2O)[C@H](C(=O)NCC(F)(F)F)C1
Cytochrome P450 2C9
  IC50: 33000 nM
MT4 [1]
  IC95: 125 nM
[2]
  CL/F: 1.26 L/h/kg
[3]
  half-life: 1.57 h
[4]
  bioavailability: 10%
MT4 [5]
  IC95: ≤ 8 nM
[6]
  Cmax: 3.8 µM
Cytochrome P450 2D6
  IC50: 10500 nM
[7]
  CLint scaled: 1.62 L/h/kg
MT4 [8]
  IC95: 31 nM
MT4 [9]
  IC95: 31 nM
Cytochrome P450 3A4
  IC50: 110 nM
[10]
  IC50: 0.04 nM

## O=C(N[C@H]1c2ccccc2OC[C@H]1O)[C@H](Cc1ccccc1)C[C@H](O)CN1CCN(Cc2ncc(-c3ccccn3)o2)C[C@H]1C(=O)NCC(F)(F)F
MT4 [1]
  IC95: 125 nM
MT4 [11]
  IC95: 31 nM
MT4 [5]
  IC95: 23 nM
MT4 [9]
  IC95: 125 nM
[10]
  IC50: 0.13 nM

## COc1cncc(-c2cnc(C(C)(C)N3CCN(C[C@@H](O)C[C@@H](Cc4ccccc4)C(=O)N[C@H]4c5ccccc5OC[C@H]4O)[C@H](C(=O)NCC(F)(F)F)C3)o2)c1
[12]
  CLint: 4.02 L/h/kg
[13]
  half-life: 1.22 h
[14]
  Cmax: 3.06 µM
Cytochrome P450 2C9
  IC50: 30000 nM
[15]
  Cmax: 0.1 µM
Rattus norvegicus [16]
  Clp: 6.24 L/h/kg
MT4 [1]
  IC95: 15 nM
[2]
  CL/F: 1.08 L/h/kg
[3]
  half-life: 1.02 h
[4]
  bioavailability: 30%
[17]
  bioavailability: 40.5%
MT4 [5]
  IC95: ≤ 8 nM
Rattus norvegicus [18]
  AUC: 30 nM·h
[19]
  CLint: 5.22 L/h/kg
[6]
  Cmax: 4.3 µM
[20]
  Cmax: 6.88 µM
Cytochrome P450 2D6
  IC50: 8700 nM
[21]
  half-life: 0.433 h
[22]
  bioavailability: 2.2%
Rhesus monkey [23]
  AUC: 120 nM·h
[24]
  AUC: 380 nM·h
[25]
  AUC: 15700 nM·h
[26]
  bioavailability: 1.5%
[7]
  CLint scaled: 0.78 L/h/kg
Rhesus monkey [27]
  Clp: 1.98 L/h/kg
[28]
  bioavailability: 9.2%
MT4 [8]
  IC95: 15 nM
MT4 [9]
  IC95: 31 nM
[29]
  bioavailability: 47.2%
Cytochrome P450 3A4
  IC50: 40 nM
[30]
  AUC: 4020 nM·h
[31]
  CLint: 7.2 L/h/kg
[32]
  Cmax: 0.37 µM
[10]
  IC50: 0.02 nM
[33]
  Cmax: 0.04 µM

## O=C(N[C@H]1c2ccccc2OC[C@H]1O)[C@H](Cc1ccccc1)C[C@H](O)CN1CCN(Cc2ncc(-c3cccnc3)o2)C[C@H]1C(=O)NCC(F)(F)F
MT4 [1]
  IC95: 250 nM
MT4 [11]
  IC95: 62 nM
MT4 [5]
  IC95: 27 nM
MT4 [8]
  IC95: 125 nM
MT4 [9]
  IC95: 125 nM
[10]
  IC50: 0.14 nM

## O=C(N[C@H]1c2ccccc2OC[C@H]1O)[C@H](Cc1ccccc1)C[C@H](O)CN1CCN(Cc2ncc(-c3ccncc3)o2)C[C@H]1C(=O)NCC(F)(F)F
MT4 [1]
  IC95: 125 nM
MT4 [11]
  IC95: 62 nM
MT4 [5]
  IC95: 23 nM
MT4 [8]
  IC95: 125 nM
MT4 [9]
  IC95: 250 nM
[10]
  IC50: 0.1 nM

## O=C(N[C@H]1c2ccccc2OC[C@H]1O)[C@H](Cc1ccccc1)C[C@H](O)CN1CCN(Cc2ccc(-c3ccccn3)o2)C[C@H]1C(=O)NCC(F)(F)F
MT4 [1]
  IC95: 15 nM
MT4 [5]
  IC95: ≤ 8 nM
MT4 [8]
  IC95: 31 nM
MT4 [9]
  IC95: 15 nM
[10]
  IC50: 0.05 nM

## CC(C)(c1ncc(-c2ccccn2)o1)N1CCN(C[C@@H](O)C[C@@H](Cc2ccccc2)C(=O)N[C@H]2c3ccccc3OC[C@H]2O)[C@H](C(=O)NCC(F)(F)F)C1
Cytochrome P450 2C9
  IC50: 28000 nM
MT4 [1]
  IC95: 62 nM
MT4 [5]
  IC95: ≤ 8 nM
Cytochrome P450 2D6
  IC50: 22200 nM
[7]
  CLint scaled: 30 L/h/kg
MT4 [8]
  IC95: 31 nM
MT4 [9]
  IC95: 15 nM
Cytochrome P450 3A4
  IC50: 5000 nM
[10]
  IC50: 0.04 nM

## CC(C)(c1ncc(-c2cnccc2Cl)o1)N1CCN(C[C@@H](O)C[C@@H](Cc2ccccc2)C(=O)N[C@H]2c3ccccc3OC[C@H]2O)[C@H](C(=O)NCC(F)(F)F)C1
Cytochrome P450 2C9
  IC50: 21000 nM
MT4 [1]
  IC95: 31 nM
[2]
  CL/F: 1.14 L/h/kg
[3]
  half-life: 1.53 h
[4]
  bioavailability: 8%
MT4 [5]
  IC95: ≤ 8 nM
[6]
  Cmax: 1 µM
Cytochrome P450 2D6
  IC50: 4170 nM
[7]
  CLint scaled: 2.1 L/h/kg
MT4 [8]
  IC95: 16 nM
Cytochrome P450 3A4
  IC50: 40 nM
[10]
  IC50: 0.02 nM

## CC(C)(C)NC(=O)[C@@H]1CN(Cc2cccnc2)CCN1C[C@@H](O)C[C@@H](Cc1ccccc1)C(=O)N[C@H]1c2ccccc2C[C@H]1O
MT4 [1]
  IC95: > 1000 nM
MT4 [11]
  IC95: 400 nM
MT4 [5]
  IC95: 50 nM
MT4 [8]
  IC95: > 1000 nM
MT4 [9]
  IC95: > 1000 nM
